Assay results gathered from unrelated publications.
Protocols differ between the studies behind these lines.

SMILES	species	medium	route	dose	setting	quantity	result
Cc1ccc(CCC(=O)Nc2nnc(S(N)(=O)=O)s2)cc1	male BALB/c mouse	plasma	oral	20 mg/kg	–	AUC	12.5 µM·h
COCC(=O)N1CCc2[nH]c3c(Cl)c(Cl)ccc3c2[C@@H]1C	C57BL/6 mouse	blood	oral	20 mg/kg	–	AUC(0-inf)	8.24 µM·h
CCOC(=O)c1c(NC(=O)CNC(C)C)sc2c1CCCCC2	male mouse	plasma	intraperitoneal	100 mg/kg	single dose	AUC(0-inf)	19300 ng·h/mL
Cc1nc2ccc(OCc3ccc(C(F)(F)F)cc3)cc2[nH]1	male BALB/c mouse	plasma	intravenous	1 mg/kg	–	AUC(0-inf)	3800 ng·h/mL
NCc1cc2c(cc1F)C(=O)N(C1CCC(=O)NC1=O)C2 (centres unmarked)	male CD-1 mouse	plasma	intravenous	1 mg/kg	–	AUC(0-inf)	149 ng·h/mL
C[C@@H]1COCCN1c1cc(=O)n2c(n1)N(Cc1cncc(Cl)c1)[C@H](C(F)(F)F)CC2	C57BL/6 mouse	plasma	intraperitoneal	10 mg/kg	single dose	AUC(0-inf)	3280 ng·h/mL
OCc1nc2ccc(NCc3ccc(C(F)(F)F)cc3)cc2[nH]1	male BALB/c mouse	plasma	intravenous	1 mg/kg	–	AUC(0-inf)	482 ng·h/mL
OCc1ccc(-c2nn(Cc3ccccc3)c3ccccc23)o1	male CD-1 mouse	plasma	oral	10 mg/kg	–	AUC(0-t)	218 ng·h/mL
COc1cccc2c(N3CCC(CCP(=O)(O)O)CC3)ncnc12	female C57BL/6 mouse	brain	subcutaneous	50 mg/kg	–	AUC(0-inf)	751 ng·h/mL
NCc1ccc(-c2nn(Cc3ccccc3)c3ccccc23)o1	male CD-1 mouse	plasma	intravenous	5 mg/kg	–	AUC(0-t)	1310 ng·h/mL
CC(C)[C@@H](CS(=O)(=O)C(C)C)N1C(=O)[C@@](C)(CC(=O)O)C[C@H](c2cccc(Cl)c2)[C@H]1c1ccc(Cl)cc1	FVB mouse	brain	intravenous	20 mg/kg	single dose	AUC(0-inf)	172 ng·h/mL
CCn1c(=O)c(-c2cc(NC(=O)Nc3ccccc3)c(F)cc2Br)cc2cnc(NC)cc21	male mouse	plasma	oral	15 mg/kg	single dose	AUC	2310 ng·h/mL
O=C1CCC(N2Cc3cc(C4CCN(Cc5ccccc5)CC4)ccc3C2=O)C(=O)N1 (centres unmarked)	male CD-1 mouse	plasma	oral	3 mg/kg	–	AUC(0-inf)	603 ng·h/mL
CN(C)C(=O)c1cc2cnc(Nc3ccc(-c4ccc5c(=O)cc(N6CCOCC6)oc5c4)cc3)nc2n1C1CCCC1.Cl	BALB/c mouse	plasma	intravenous	2 mg/kg	–	AUC(0-inf)	2790 ng·h/mL
